# Experimental data taken from the EternaBench riboswitch data.
# Test system: MS2 coat protein
# Assay: apparent Kd, MS2 coat protein; higher = weaker binding; RNA-MaP array; FMN 200 µM where present
# Summary of the method: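 In 100 mM Tris-HCl pH 7.5, 80 mM KCl, 4 mM MgCl2, BSA, DTT, yeast tRNA and Tween-20, SNAP-549-labelled MS2 coat protein was titrated from 0.7 or 1.5 nM, doubling to 3 µM, over designs transcribed by stalled E. coli RNA polymerase on Illumina sequencing-chip clusters. This was done first without ligand, then with ligand held constant. After green signal was normalised to red-channel RNA signal and control-cluster median Fmax, the apparent Kd was taken as the median of filtered per-cluster binding-curve fits.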
# [1] = designed as: ON switch for flavin mononucleotide, no ligand
# [2] = ligand present: flavin mononucleotide, designed as: ON switch for flavin mononucleotide
# [3] = designed as: OFF switch for flavin mononucleotide, no ligand
# [4] = ligand present: flavin mononucleotide, designed as: OFF switch for flavin mononucleotide
Sequence,apparent Kd [1] [nM],apparent Kd [2] [nM],apparent Kd [3] [nM],apparent Kd [4] [nM]
GCUCUACAUGAGGAUCACCCAUGUUCGGACGCACGAGGAUAUGCAUGGGCGAAAGCUGGUGCAGAAGGCGUGGGAC,209,33.4,,
GCUCUAUGCGAGAAGGCGUGAAACAUGAGGAUCACCCAUGUCAGAGAUAUGAGGAUAUUGCAUAGAGCAAAAGACGGAAACGUC,12.2,5.02,,
GCUCUAUGCUAGAAGGCGUGAAACAUGAGGAUCACCCAUGUCAGAGAAAUGAGGAUAUAGCAUAGAGCAAAAGACGGAAACGUC,11.1,5.61,,
GCUCUGUCAGGAUAUCAGGCUGACGGAACUUGGCUGUUAGAUGAGAAGGGACAUGAGGAUCACCCAUGUAAAAU,,,33.8,34.8
GCUGAAUGAACAUGAGGAUCACCCAUGUACAGGAAACUGAAUGAGGAUAUCCAUAGCAAAGCUAUGGAGAAGGCAUGGGUCAGC,338,94,,
GCUGACGAUGUAGGAUAUCUCGACGAUAAGUCGAGAGAAGGACAUGAGGAUCACCCAUGUACUCAAACGUCAGCGAGGAAACUC,,,18.7,27.6
GCUGCAUAGGCAGGAUAUGCAAAAAACGAUGCAAAGCAUCGAAAAAAAACAUGAGGAUCACCCAUGUAGAAGGGCCUGUGCAGU,,,22.6,20.8
GCUGCAUGCAGAGGAUAUAUAACAUGAGGAUCACCCAUGUAAAAUAUAUGGAUAAACCAGAUAGUAUAGAAGGCUGCAUGCAGC,,,22.9,19.1
GCUGCGCGAGGAUAUGCGGUUUGCGCUGUGGCCCGUGGCGUACAUGAGGAUCACCCAUGUAGAAGGCGUGCGGG,,,11.6,12.1
GCUGCGCGAGGAUAUGCGGUUUGUGCUUUGGGCCCUGGCGUACAUGAGGAUCACCCAUGUAGAAGGCGUGUGGG,,,43.6,38.4
GCUGCGUAUGAGAAGGCGAUCAUGAAACAUGAUCGAGGAUAUCAUGUUUACAUGAGGAUCACCCAUGUAUGGGUAUAAUGCAGC,335,18.1,,
GCUGCGUAUGCAGGAUAUACAUGAGGAUCACCCAUGUAACUCGAACUCUAAGCGGGUGCGCGCAUGUAGAAGGGCAGGCGAGCC,,,35.5,51.2
GCUGGACGAGGAUAUACAUAACGUGCUUCGGCACGAGAUCUACAUGAGGAUCACCCAUGUAGAAGGUGUCCAGC,,,13.7,16.2
GCUGGACGAGGAUAUAUAUGACGUGCUUCGGCACGAAGGUCACAUGAGGAUCACCCAUGUAGAAGGUGUCCAGC,,,30.7,106
GCUGGACGUCGAGGAUAUGGGUGUGCGAGUCUUGGCACUGGACAUGAGGAUCACCCAUGUCGCUUCCAGAAGGCGACGUCCCUA,35.1,6.55,,
GCUGGGUAGGCAGGAUAUCCUCGCGCAAACACAUGAGGAUCACCCAUGUACACAAAACGUGAUAUGGAGAAGGGCCGACCCACA,22.4,5.72,,
GCUGGUCGAGGAUAUGCAAUCGUGCUUCGGCACGUAAGGUCACAUGAGGAUCACCCAUGUAGAAGGUGACCAGC,,,17.1,23.3
GCUGUCGCGUGAGGAUAUGGUCAGCUUUGCUGACCAGAAGGCAUGUCAAUAGACAUGAGGAUCACCCAUGUGGUUAGGGCGGCU,1070,136,,
GCUUAAGUAGGAUAUACUUGGGCUCGGCUGAUGUGCCUAAAACAUGAGGAUCACCCAUGUAGAAGGACUAAAGC,,,13.9,12.1
GCUUCCGCAUGAGGAUAUUGUUAAGGGACGGGACCUCAUGACCCACAUGAGGAUCACCCAUGUGGCGAGAAGGCGUGUAGAGCG,,,10.1,32.7
GCUUCGGCUGUGAGGAUAUCGGGCCCGAAAGGGCCCGAGAAGGCACAUGAGGAUCACCCAUGUAAGGUUGAAGU,,,18.8,15.4
GCUUGUGAAGGAUAUACUGGCGGCGUGCGCUCGAAGCACGCACAUGAGGAUCACCCAUGUAGAAGGUCAGGCGU,,,16.3,13.8
GCUUGUGAAGGAUAUACUGGCGGCGUGCGCUCGGCGCGCGCACAUGAGGAUCACCCAUGUAGAAGGUCAGGCGU,,,13.8,12.5
GGAAAUCAUGUAGGAUAUGCAUGGCGAAGCUACGCAGAAGGACAUGAGGAUCACCCAUGUUCUGGCUACCGGAUACGGUGGCAA,,,20.7,94.3
GGAAAUUAGCAAGGAUAUCGGCUCACUAUUACUUUAUGCCCUAGGACAUGAGGAUCACCCAUGUACGAGAAGGUGCUAACUACA,,,28.5,31.1
GGAAGACAAAGUCUUCCAUAACGAACAUGAGGAUCACCCAUGUAGGAUAUGCUUCUCAAAGAGAAGCAGAAGGACAUGUGUCUU,,,29.7,137
GGAAUGUCGGGAGGAUAUCCAAAUGUAUACAUAGGAGAAGGCCCGCACAUGAGGAUCACCCAUGUAAUAACGCGUGGCAUCUAC,,,81.3,169

Sequence,apparent Kd [1] [nM],apparent Kd [2] [nM],apparent Kd [3] [nM],apparent Kd [4] [nM]
GGACAGUGUCGUUAUCCGUAGCGAACAUGAGGAUCACCCAUGUAGGAUAUGUUAUUAAACUAAUAACAGAAGGACGUUGGUCUC,,,24.8,125
GGACAUUUACAGAAGGGCAAGUUGGAUCGCGGAUAACGCGAUCCGACUUGCAGGAUAUGUUGAACAUGAGGAUCACCCAUGUCU,7.99,8.52,,
GGACCGCGCAGAAUUGGCGGCCGGCAGGAUAUGACAUGAGGAUCACCCAUGUGAACUCCAUUGGGUCAGAAGGGCCACGACACA,,,21.1,66.8
GGACGACCCAUUAACAUGAGGAUCACCCAUGUCAAAAGACAUGAGGAUAUGGUACCUAAUUGGUACCAGAAGGCAUGGUCGUCC,1470,107,,
GGACGUCACAUUAACAUGAGGAUCACCCAUGUCAAAAGACAUGAGGAUAUGGAUAAUAAUAUAAACCAGAAGGCAUGGACGUCC,526,29.2,,
GGACGUCACAUUAACAUGAGGAUCACCCAUGUCAAAAGACAUGAGGAUAUGGAUGCGAAACGCAUCCAGAAGGCAUGGACGUCC,629,41.1,,
GGACGUCACAUUAACAUGAGGAUCACCCAUGUCAAAGGACAUGAGGAUAUGGAUCCUAAUUGGAUCCAGAAGGCAUGGACGUCC,398,34.3,,
GGACGUCUCAUUAACAUGAGGAUCACCCAUGUCGAUAGACAUGAGGAUAUGGAUCCUAAUUGGAUCCAGAAGGCAUGGACGUCC,1040,67.6,,
GGAGAACACAUUAACAUGAGGAUCACCCAUGUCAAAAGACAUGAGGAUAUGGAUCCGAAAAGGAUCCAGAAGGCAUGGUGCUCC,511,26.5,,
GGAGACCUCACAGGAUAUGCUGGACUUUGUCCAGCAGAAGGGUGAAAACAUGAGGAUCACCCAUGUAUGGUCUCCAAAUUUAAG,190,15.3,,
GGAGCACAUAAAUACAUGAGGAUCACCCAUGUCAAAAGACAUGAGGAUAUGGAUCGGAAAACGAUCUAGAAGGCAUGGUGCUCC,533,20.9,,
GGAGCACAUAUUAACAUGAGGAUCACCCAUGUCAAAAGACAUGAGGAUAUGGAUCCGAAAAGGAUCUAGAAGGCAUGGUGCUCC,690,22.1,,
GGAGCAGGGUCAGGAUAUGUAAGUAGACGGCAAAUAGAAGGGACAUGAGGAUCACCCAUGUAACAUUAAAAUGAAGCAAGGGAG,,,59.1,71.1
GGAGCCGGCCUAGGAUAUUUCAUAACAAAACAUGAGGAUCACCCAUGUAGGCCAGAAGGCCUUGGGAAGAAGGAGGUCGGCUCC,29.6,11.7,,
GGAGCUCCAGCGCAGGAUAUCGACCCAGGGACAUGAGGAUCACCCAUGUUCCAAAAAAAAUGGGUCGAGAAGGGCGUUGGAGAGCC,12.6,9.62,,
GGAGCUCCUGACAUGAGGAUCACCCAUGUUCACUUAUUAAAUCAGGAUAUCCUCUCGAAACGAGAGGAGAAGGGAUAUGCUCCU,7.58,7.04,,
GGAGGACAUGAGGAUCACCCAUGUGGAUGAUCGCUAGGAUAUGCGUGCAGGAAGAGUGGUGCAGAAGGAGUGGGAU,451,288,,
GGAUACGACAGAGGAUAUACGUGCUAGAGAUACUAGCAAAAUUUCCUCACAUGAGGAUCACCCAUGUAGAAGGCUGUCCUAUCG,,,16.2,337
GGAUAGCACAGAGGAUAUACGUGCUAGAGAUACUAGCAAAAUUUCCUCACAUGAGGAUCACCCAUGUAGAAGGCUGUCCUAUCG,,,4.44,5.5
GGAUAGGACAGAGGAUAUACGUGCUAGAGAUACUAGCAAAAGUUCCUCACAUGAGGAUCACCCAUGUAGAAGGCUGUCCUAUCG,,,65.5,214
GGAUAGGACAGAGGAUAUACGUGCUAGAGAUACUAGCAAAAUUUCCUCACAUGAGGAUCACCCAUGUAGAAGGAUGUCCUAUCG,,,5.3,7.61
GGAUAGGACAGAGGAUAUACGUGCUAGAGAUACUAGCAAAAUUUCCUCACAUGAGGAUCACCCAUGUAGAAGGCUGUCCAAUCG,,,13.8,429
GGAUAGGACAGAGGAUAUACGUGCUAGAGAUACUAGCAAAAUUUCCUCACAUGAGGAUCACCCAUGUAGAAGGCUGUCCUAUGG,,,16.6,402
GGAUAGGACAGAGGAUAUACGUGCUAGAGAUACUAGCAAAAUUUCCUCACAUGAGGAUCACCCAUGUAGAAGGCUGUCGUAUCG,,,15.3,334
GGAUAGGACAGAGGAUAUACGUGCUAGAGAUACUAGCAAAAUUUCCUCACAUGAGGAUCACCCAUGUAGAAGGCUGUGCUAUCG,,,16.4,343
GGAUAGGACAGAGGAUAUACGUGCUAGAGAUACUAGCAAAAUUUCCUUACAUGAGGAUCACCCAUGUAGAAGGCUGUCCUAUCG,,,5.79,12.7
GGAUAGGACAGAGGAUAUACGUGCUAGAGAUACUAGCGAAAUUUCCUCACAUGAGGAUCACCCAUGUAGAAGGCUGUCCUAUCG,,,28.1,892
